Laboratory results as given in ChEMBL document CHEMBL5053511, “Discovery of a Novel BCL-XL PROTAC Degrader with Enhanced BCL-2 Inhibition” (J Med Chem, 2021).
The source made the active and inactive calls. The calls are words filed in the database; no cut-off is given here.

Key:
[1] = target: T1, von Hippel-Lindau disease tumor suppressor/Bcl-2-like protein 1 (Homo sapiens, UniProt Q07817+P40337); assay: Binding affinity to VHL/ BCL-XL in human RS4-11 cells assessed as ternary complex formation at up to 300 nM measured after 12 hrs in presence of VHL-032 by immunoprecipitation assay; format: cell-based
Target sequence in this assay (P40337 whole entry, looked up, the tested form may be a part): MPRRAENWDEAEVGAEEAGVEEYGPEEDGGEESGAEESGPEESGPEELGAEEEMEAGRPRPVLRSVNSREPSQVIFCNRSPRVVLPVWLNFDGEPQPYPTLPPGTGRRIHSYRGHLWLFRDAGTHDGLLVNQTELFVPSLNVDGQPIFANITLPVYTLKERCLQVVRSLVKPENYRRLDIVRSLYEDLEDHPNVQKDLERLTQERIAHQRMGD
Target sequence in this assay (Q07817 whole entry, looked up, the tested form may be a part): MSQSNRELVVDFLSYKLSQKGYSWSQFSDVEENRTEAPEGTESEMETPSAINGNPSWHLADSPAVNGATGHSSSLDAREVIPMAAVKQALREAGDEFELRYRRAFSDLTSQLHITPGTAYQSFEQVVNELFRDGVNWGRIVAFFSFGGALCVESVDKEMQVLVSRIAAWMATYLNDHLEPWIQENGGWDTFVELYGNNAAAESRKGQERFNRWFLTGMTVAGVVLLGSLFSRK

[2] = (§1) Binding affinity to C-terminal His-tagged human BCL-2 (1 to 211 residues) expressed in Escherichia coli/recombinant human VHL (54 to end residues) fused to human N-terminal GST-tagged elongin-C/elongin -B/N-terminal His-tagged CUL2/Rbx1 expressed in baculovirus infected Sf21 insect cells assessed as ternary complex formation at up to 100000 nM measured after 30 mins by AlphaLISA assay
In short: (§2)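 Cell-free ternary complex AlphaLISA: 6×His-tagged BCL-XL, BCL-2 or MCL-1 (20 nM) mixed with serially diluted compound (4× dilution) and GST-VCB (20 nM) in 25 mM HEPES pH 7.5, 100 mM NaCl, 0.1% BSA, 0.005% Tween 20. After 30 min at room temperature, glutathione donor beads were added for 15 min, then anti-His acceptor beads for 45 min in the dark. Luminescence was plotted against log compound concentration.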

[3] = target: T1, von Hippel-Lindau disease tumor suppressor/Bcl-2-like protein 1; assay: Binding affinity to Halo-tagged VHL/HiBiT-tagged BCL-XL (unknown origin) expressed in HEK293T cells assessed as ternary complex formation at up to 100000 nM measured after 6 hrs by NanoBRET assay; format: cell-based
In short: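 NanoBRET in live HEK 293T cells. Cells were transfected with HaloTag-VHL (1 µg), HiBit-BCL-XL or HiBit-BCL-2 (10 ng) and LgBit (10 ng). After 24 h they were seeded at 2×10^4 per well in Opti-MEM with 4% FBS, with or without HaloTag 618 ligand, and held overnight. Serial compound doses were given for 6 h at 37 °C, then Nano-Glo substrate was added and mBRET ratios read. Mean ± s.e.m. of two experiments in triplicate.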
Target sequence in this assay (P40337 whole entry, looked up, the tested form may be a part): as the sequence (P40337 whole entry, looked up, the tested form may be a part) above
Target sequence in this assay (Q07817 whole entry, looked up, the tested form may be a part): as the sequence (Q07817 whole entry, looked up, the tested form may be a part) above

[4] = target: T1, von Hippel-Lindau disease tumor suppressor/Bcl-2-like protein 1; assay: Protac activity at VHL/BCL-XL in human RS4-11 cells assessed as decrease in BCL-XL protein level by densitometric analysis; format: cell-based
In short: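 MOLT-4 or RS4;11 cells were treated at a range of concentrations for 16 h. BCL-XL was immunoblotted with β-actin loading control, and band densitometry was normalised to β-actin. Mean ± SD of three independent experiments in triplicate.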
Target sequence in this assay (Q07817 whole entry, the tested form may be a part): as the sequence (Q07817 whole entry, looked up, the tested form may be a part) above
Target sequence in this assay (P40337 whole entry, the tested form may be a part): as the sequence (P40337 whole entry, looked up, the tested form may be a part) above

[5] = target: von Hippel-Lindau disease tumor suppressor/Apoptosis regulator Bcl-2 (Homo sapiens) (UniProt P10415+P40337); assay: Binding affinity to VHL/BCL-2 in human RS4-11 cells assessed as ternary complex formation at up to 300 nM measured after 12 hrs in presence of VHL-032 by immunoprecipitation assay; format: cell-based
[6] = test system: MOLT-4; assay: Cytotoxicity against human MOLT-4 cells assessed as reduction in cell viability measured after 48 hrs by MTS assay; format: functional, cell-based; conditions: MOLT-4, 48 h
[7] = test system: RS4-11; assay: Cytotoxicity against human RS4-11 cells assessed as reduction in cell viability measured after 48 hrs by MTS assay; format: functional, cell-based; conditions: RS4-11, 48 h
[8] = as §1, with “to” for “to C-terminal His-tagged”, “BCL-XL” for “BCL-2 (1 to 211 residues)”; in short: as §2

Sequence of von Hippel-Lindau disease tumor suppressor/Apoptosis regulator Bcl-2 (Homo sapiens) (P10415 whole entry, looked up): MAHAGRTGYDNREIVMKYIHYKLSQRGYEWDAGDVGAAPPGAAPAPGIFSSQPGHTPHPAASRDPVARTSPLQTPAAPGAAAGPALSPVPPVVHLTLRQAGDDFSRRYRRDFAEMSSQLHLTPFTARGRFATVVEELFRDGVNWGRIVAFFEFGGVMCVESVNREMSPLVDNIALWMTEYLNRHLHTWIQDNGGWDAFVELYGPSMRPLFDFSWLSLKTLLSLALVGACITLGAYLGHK
Sequence of von Hippel-Lindau disease tumor suppressor/Apoptosis regulator Bcl-2 (Homo sapiens) (P40337 whole entry, looked up): as the sequence (P40337 whole entry, looked up, the tested form may be a part) above

Activity [1]: inactive
Activity [3]: Active
DC50 [4]: 11.6 nM
Activity [5]: inactive
Structure (SMILES): Cc1ncsc1-c1ccc([C@H](C)NC(=O)[C@@H]2C[C@@H](O)CN2C(=O)[C@@H](NC(=O)CCCCCCCCC(=O)NC[C@]2(C)CCC(c3ccc(Cl)cc3)=C(CN3CCN(c4ccc(C(=O)NS(=O)(=O)c5ccc(N[C@H](CCN6CCOCC6)CSc6ccccc6)c(S(=O)(=O)C(F)(F)F)c5)cc4)CC3)C2)C(C)(C)C)cc1
Activity [2]: Active
IC50 [6]: 15.9 nM
IC50 [7]: 11.3 nM
Activity [8]: Active
